Calls of active or inactive are those of the source. The rule behind the calls is not given here.
How the values were obtained:
[1] = target: T1, Prostaglandin E synthase (Homo sapiens, UniProt O14684); assay: Inhibition of mPGES-1 in human IL-1beta-stimulated A549 cell microsomes assessed as reduction of PGE2 formation from PGH2 after 15 mins by RP-HPLC analysis; set-up: species or system Microsome
T1 sequence (O14684 whole entry): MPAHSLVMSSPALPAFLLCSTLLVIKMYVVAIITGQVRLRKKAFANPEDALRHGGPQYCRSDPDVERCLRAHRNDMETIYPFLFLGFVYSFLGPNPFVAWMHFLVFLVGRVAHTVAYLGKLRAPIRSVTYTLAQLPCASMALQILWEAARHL
Summary of the method: (§1)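 A549 cells in DMEM with 2% FCS for 16 h, induced with IL-1β (1 ng/mL) for 72 h, homogenized. Microsomal pellet (174 000 × g) diluted in 0.1 M potassium phosphate pH 7.4 with 2.5 mM glutathione, given compound or DMSO for 15 min. PGH₂ added (20 μM final), 1 min at 4 °C, stopped with FeCl₂/citric acid. PGE₂ by SPE and RP-HPLC (UV 195 nm), 11β-PGE₂ internal standard. Tested up to 10 μM; IC₅₀ reported only above 50% inhibition at 10 μM.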

[2] = target: T2, Prostaglandin E synthase (Homo sapiens) (UniProt O14684); assay: Inhibition of mPGES-1 in human IL-1beta-stimulated A549 cell microsomes assessed as residual activity by measuring reduction of PGE2 formation from PGH2 at 10 uM after 15 mins by RP-HPLC analysis; conditions: Microsome; summary of the method: as §1
T2 sequence (whole entry): T1 sequence (O14684 whole entry)

[3] = target: T3, Polyunsaturated fatty acid 5-lipoxygenase (Homo sapiens, UniProt P09917); assay: Inhibition of human recombinant 5-lipoxygenase-mediated product formation from arachidonic acid after 5 to 10 mins by HPLC analysis
T3 sequence (P09917 whole entry): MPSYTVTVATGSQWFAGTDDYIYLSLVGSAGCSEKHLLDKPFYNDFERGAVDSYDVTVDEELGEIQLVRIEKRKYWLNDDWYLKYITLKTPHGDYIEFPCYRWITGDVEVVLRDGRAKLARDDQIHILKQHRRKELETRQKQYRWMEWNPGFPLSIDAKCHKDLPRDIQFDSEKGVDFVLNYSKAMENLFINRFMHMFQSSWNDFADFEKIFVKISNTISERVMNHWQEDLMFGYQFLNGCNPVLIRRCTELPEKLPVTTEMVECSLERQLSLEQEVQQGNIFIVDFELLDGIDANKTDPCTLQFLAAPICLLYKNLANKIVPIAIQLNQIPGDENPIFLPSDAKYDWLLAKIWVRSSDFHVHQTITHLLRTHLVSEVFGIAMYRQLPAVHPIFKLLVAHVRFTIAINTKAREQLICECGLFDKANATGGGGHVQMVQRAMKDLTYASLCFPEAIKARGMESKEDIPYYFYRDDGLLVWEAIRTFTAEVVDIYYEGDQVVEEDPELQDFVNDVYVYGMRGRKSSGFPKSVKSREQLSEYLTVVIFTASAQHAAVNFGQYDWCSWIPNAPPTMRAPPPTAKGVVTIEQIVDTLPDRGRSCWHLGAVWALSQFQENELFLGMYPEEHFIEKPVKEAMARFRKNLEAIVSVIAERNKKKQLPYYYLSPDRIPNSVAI
Summary of the method: (§2)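 Human 5-LO expressed in E. coli BL21 (pT3-5LO) at 37 °C, purified and used at once. Enzyme (0.5 μg/mL in PBS/EDTA with 1 mM ATP) preincubated with compound 5–10 min at 4 °C, prewarmed 30 s at 37 °C, started with 2 mM CaCl₂ + 20 μM AA (±1 μM 13(S)-HpODE), 10 min at 37 °C, stopped with cold methanol, products by HPLC.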

[4] = target: T4, Polyunsaturated fatty acid 5-lipoxygenase (Homo sapiens) (UniProt P09917); assay: Inhibition of human recombinant 5-lipoxygenase-mediated product formation from arachidonic acid assessed as remaining activity at 10 uM after 5 to 10 mins by HPLC analysis; summary of the method: as §2
T4 sequence (whole entry): T3 sequence (P09917 whole entry)

[5] = target: T3, Polyunsaturated fatty acid 5-lipoxygenase; assay: Inhibition of 5-lipoxygenase-mediated 5(S)-H(p)ETE formation in fMLP-stimulated human PMNL incubated 10 mins prior to fMLP challenge
[6] = Cytotoxicity in human polymorphonuclear leukocytes assessed as cell viability at 10 uM after 30 mins by MTT assay
[7] = target: Prostaglandin G/H synthase 1 (Ovis aries) (UniProt P05979); assay: Inhibition of ovine COX-1 mediated formation of 12-HHT from arachidonic acid assessed as remaining activity at 10 uM after 5 mins by HPLC analysis
[8] = target: Prostaglandin G/H synthase 2 (Homo sapiens) (UniProt P35354); assay: Inhibition of human recombinant COX-2 mediated formation of 12-HHT from arachidonic acid assessed as remaining activity at 10 uM after 5 mins by HPLC analysis
[9] = target: T5, Polyunsaturated fatty acid lipoxygenase ALOX15 (Homo sapiens) (UniProt P16050); assay: Inhibition of 15-lipoxygenase in A23187-stimulated human PMNL assessed as reduction of 15(S)-H(P)ETE formation preincubated 15 mins by RP-HPLC analysis in presence of exogenous arachidonic acid
T5 sequence (whole entry): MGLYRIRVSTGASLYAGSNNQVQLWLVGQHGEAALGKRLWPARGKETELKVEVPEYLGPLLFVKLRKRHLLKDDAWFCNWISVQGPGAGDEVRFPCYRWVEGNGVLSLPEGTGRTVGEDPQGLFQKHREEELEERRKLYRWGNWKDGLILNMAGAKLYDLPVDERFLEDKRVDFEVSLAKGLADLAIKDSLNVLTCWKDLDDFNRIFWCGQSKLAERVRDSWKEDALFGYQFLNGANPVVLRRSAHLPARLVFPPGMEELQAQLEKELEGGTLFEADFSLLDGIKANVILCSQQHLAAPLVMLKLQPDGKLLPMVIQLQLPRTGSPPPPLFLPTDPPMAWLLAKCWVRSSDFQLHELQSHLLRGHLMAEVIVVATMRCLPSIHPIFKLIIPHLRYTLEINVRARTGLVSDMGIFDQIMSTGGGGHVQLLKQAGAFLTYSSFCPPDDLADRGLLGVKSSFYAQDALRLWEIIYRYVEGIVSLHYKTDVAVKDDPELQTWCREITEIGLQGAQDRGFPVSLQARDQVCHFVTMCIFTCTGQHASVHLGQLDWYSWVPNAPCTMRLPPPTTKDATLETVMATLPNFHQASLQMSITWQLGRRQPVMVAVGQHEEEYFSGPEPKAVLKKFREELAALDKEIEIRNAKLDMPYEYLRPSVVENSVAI
Summary of the method: (§3)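 Freshly isolated human PMNL (5 × 10⁶/mL in PBS pH 7.4 with 1 mg/mL glucose and 1 mM CaCl₂) preincubated with compound 15 min at 37 °C, then stimulated with 2.5 μM A23187 plus exogenous AA for 10 min at 37 °C. Stopped with methanol, PGB₁ added as internal standard, extracted, HPLC: 15(S)-H(p)ETE taken as 15-LO product, 12(S)-H(p)ETE as 12-LO product (platelet-type 12-LO from PMNL-adherent platelets).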

[10] = target: T6, Polyunsaturated fatty acid lipoxygenase ALOX12 (Homo sapiens) (UniProt P18054); assay: Inhibition of 12-lipoxygenase in A23187-stimulated human PMNL assessed as reduction of 12(S)-H(P)ETE formation preincubated 15 mins by RP-HPLC analysis in presence of exogenous arachidonic acid; summary of the method: as §3
T6 sequence (whole entry): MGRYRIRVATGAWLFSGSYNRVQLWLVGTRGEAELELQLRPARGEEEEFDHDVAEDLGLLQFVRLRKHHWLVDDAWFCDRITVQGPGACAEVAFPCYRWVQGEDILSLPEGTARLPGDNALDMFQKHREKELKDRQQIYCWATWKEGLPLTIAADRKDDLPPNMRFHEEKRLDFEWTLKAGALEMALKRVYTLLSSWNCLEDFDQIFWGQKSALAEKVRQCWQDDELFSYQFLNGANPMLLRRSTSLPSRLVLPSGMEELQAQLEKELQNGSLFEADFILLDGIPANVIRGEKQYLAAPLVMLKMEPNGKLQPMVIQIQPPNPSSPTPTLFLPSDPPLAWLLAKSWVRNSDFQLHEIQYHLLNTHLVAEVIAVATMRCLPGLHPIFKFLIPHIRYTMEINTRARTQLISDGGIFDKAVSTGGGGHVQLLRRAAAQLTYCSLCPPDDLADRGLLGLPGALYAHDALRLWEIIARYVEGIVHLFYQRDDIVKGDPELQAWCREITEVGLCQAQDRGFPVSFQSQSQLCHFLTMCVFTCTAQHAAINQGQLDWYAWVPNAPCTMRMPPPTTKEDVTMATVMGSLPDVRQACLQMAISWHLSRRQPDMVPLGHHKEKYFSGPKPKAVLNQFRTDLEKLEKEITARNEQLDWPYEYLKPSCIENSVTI

[11] = target: T3, Polyunsaturated fatty acid 5-lipoxygenase; assay: Inhibition of 5-lipoxygenase-mediated 5(S)-H(p)ETE formation in A23187-stimulated human PMNL incubated 10 mins prior to A23187 challenge
[12] = target: T4, Polyunsaturated fatty acid 5-lipoxygenase (Homo sapiens); assay: Selectivity ratio of IC50 for human recombinant 5-lipoxygenase in cell-free system to IC50 for 5-lipoxygenase-mediated 5(S)-H(p)ETE formation in A23187-stimulated PMNL
[13] = target: T4, Polyunsaturated fatty acid 5-lipoxygenase (Homo sapiens); assay: Inhibition of human recombinant 5-lipoxygenase-mediated product formation from arachidonic acid assessed as remaining activity at 1 uM after 5 to 10 mins by HPLC analysis; summary of the method: as §2
[14] = tested on: Radical scavenging activity; assay: Antioxidant activity assessed as DPPH radical scavenging activity at 100 uM; type: functional
Summary of the method: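 Non-enzymatic radical scavenging test: reduction of 1,1-diphenyl-2-picrylhydrazyl (DPPH) measured with test compound up to 100 μM; ascorbic acid and L-cysteine run as reference reductants.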

[15] = target: T5, Polyunsaturated fatty acid lipoxygenase ALOX15 (Homo sapiens); assay: Inhibition of 15-lipoxygenase in A23187-stimulated human PMNL assessed as reduction of 15(S)-H(P)ETE formation up to 10 uM preincubated 15 mins by RP-HPLC analysis in presence of exogenous arachidonic acid; summary of the method: as §3
[16] = target: T6, Polyunsaturated fatty acid lipoxygenase ALOX12 (Homo sapiens); assay: Inhibition of 12-lipoxygenase in A23187-stimulated human PMNL assessed as reduction of 12(S)-H(P)ETE formation up to 10 uM preincubated 15 mins by RP-HPLC analysis in presence of exogenous arachidonic acid; summary of the method: as §3
[17] = target: T3, Polyunsaturated fatty acid 5-lipoxygenase; assay: Inhibition of 5-lipoxygenase in human PMNL S100 supernatant assessed as inhibition of enzyme product formation preincubated for 5 to 10 mins before arachidonic acid addition by HPLC analysis
Summary of the method: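 PMNL (5 × 10⁶/mL in PBS/1 mM EDTA) sonicated, centrifuged 100 000 × g for 1 h at 4 °C. S100 diluted in PBS/EDTA with 1 mM ATP, ±1 mM DTT, and preincubated with compound or 0.3% DMSO 5–10 min at 4 °C. Prewarmed 30 s at 37 °C, started with 2 mM CaCl₂ + 20 μM AA, 10 min at 37 °C, stopped with cold methanol, 5-LO products by HPLC.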

Structure (SMILES)	IC50 [1] [µM]	Activity [2] [%]	IC50 [3] [µM]	Activity [4] [%]	Activity [6]	Activity [7] [%]	Activity [8] [%]	IC50 [11] [µM]	Ratio IC50 [12]	other results
CCCCC(Cc1ccc(OCCc2ccccc2)cc1OCCc1ccccc1)C(=O)O (stereo not given)	> 10	90.1	> 10	85.6	Non-toxic	99.1	110	–	–	IC50 [5]: > 10 µM
Cc1ccc(-c2cc(C(F)(F)F)nn2-c2ccc(S(N)(=O)=O)cc2)cc1	–	–	–	–	–	–	–	–	–	inhibition [9]: inactive; inhibition [10]: inactive
CCCCC(Sc1nc(OCCc2ccc(OC)cc2)cc(OCCc2ccc(OC)cc2)n1)C(=O)O (stereo not given)	> 10	63.7	7	–	–	–	–	0.3	> 20	–
CC(C)c1ccc2c(c1)c(SC(C)(C)C)c(CC(C)(C)C(=O)O)n2Cc1ccc(Cl)cc1	–	–	–	–	–	–	–	–	–	inhibition [13]: inactive
N[C@@H](CS)C(=O)O	–	–	–	–	–	–	–	–	–	Activity [14]: Active
O=C1O[C@H]([C@@H](O)CO)C(O)=C1O	–	–	–	–	–	–	–	–	–	Activity [14]: Active
CCCCC(Sc1nc(OCCc2ccc(OC(F)(F)F)cc2)cc(OCCc2ccc(OC(F)(F)F)cc2)n1)C(=O)O (stereo not given)	> 10	88.3	> 10	56.4	–	–	–	0.5	> 20	–
CCCC/C(=C\c1cc(OCCC2CCCCC2)ccc1OCc1ccc(C(F)(F)F)cc1)C(=O)O	> 10	74	10	55.5	Non-toxic	92.3	106	0.4	> 20	–
CCCCCCC(Sc1nc(OCCc2ccccc2)cc(OCCc2ccccc2)n1)C(=O)O (stereo not given)	2	–	2.8	–	–	–	–	–	–	inhibition [15]: inactive; inhibition [16]: inactive; IC50 [17]: 12.5 µM; Activity [14]: inactive; IC50 [5]: 0.4 µM
CCCCC(Oc1cc(OCCc2ccccc2)cc(OCCc2ccccc2)c1)C(=O)O (stereo not given)	3.4	–	> 10	–	Non-toxic	71.6	92.5	0.6	> 20	–
CCCC/C(=C\c1cc(OCCc2ccc(C(F)(F)F)cc2)ccc1OCCc1ccc(C(F)(F)F)cc1)C(=O)O	3.5	–	> 10	55.6	Non-toxic	81	102	0.3	> 20	–
